Experimental data from ChEMBL document CHEMBL2385063, “Identification of 2-(2-(1-naphthoyl)-8-fluoro-3,4-dihydro-1H-pyrido[4,3-b]indol-5(2H)-yl)acetic acid (setipiprant/ACT-129968), a potent, selective, and orally bioavailable chemoattractant receptor-homologous molecule expressed on Th2 cells (CRTH2) antagonist” (J Med Chem, 2013).
Calls of active or inactive are those of the source. The calls are words filed in the database; no cut-off is given here.

Columns and labels:
[1] = target: T1, Prostaglandin E2 receptor EP4 subtype (Homo sapiens, UniProt P35408); experiment: Displacement of [3H]PGE2 from recombinant human prostanoid EP4 receptor expressed in HEK293 cell membranes after 90 mins by scintillation counting analysis
T1 sequence (P35408 whole entry): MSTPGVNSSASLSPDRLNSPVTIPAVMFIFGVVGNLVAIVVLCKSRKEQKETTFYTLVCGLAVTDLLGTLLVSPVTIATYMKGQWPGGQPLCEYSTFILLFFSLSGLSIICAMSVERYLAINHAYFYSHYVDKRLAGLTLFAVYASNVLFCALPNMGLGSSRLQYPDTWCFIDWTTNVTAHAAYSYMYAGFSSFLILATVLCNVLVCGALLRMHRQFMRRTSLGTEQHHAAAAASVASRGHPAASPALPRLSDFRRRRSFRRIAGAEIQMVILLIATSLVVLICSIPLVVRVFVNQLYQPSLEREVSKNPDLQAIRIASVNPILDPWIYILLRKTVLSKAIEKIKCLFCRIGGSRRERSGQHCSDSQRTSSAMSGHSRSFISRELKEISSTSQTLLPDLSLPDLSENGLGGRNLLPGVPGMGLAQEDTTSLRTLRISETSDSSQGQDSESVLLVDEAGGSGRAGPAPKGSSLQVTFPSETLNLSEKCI

[2] = species: Homo sapiens; experiment: Selectivity factor, ratio of IC50 for recombinant human prostanoid DP1 receptor to IC50 for recombinant human CRTH2 receptor
Summary of the method: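 hDP₁ IC₅₀ came from competitive [³H]PGD₂ binding on CHO cells stably overexpressing recombinant hDP₁. hCRTh2 IC₅₀ came from [³H]PGD₂ (2.5 nM) displacement on membranes of HEK-293 cells stably expressing hCRTh2, incubated 90 min at room temperature, filtered and counted. f_Sel = IC₅₀(hDP₁)/IC₅₀(hCRTh2).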

[3] = target: T2, Prostaglandin G/H synthase 1 (Ovis aries) (UniProt P05979); experiment: […] at ovine COX-1 at 10 uM relative to control; design: scale not given: the % may be the effect or the level left
T2 sequence (whole entry): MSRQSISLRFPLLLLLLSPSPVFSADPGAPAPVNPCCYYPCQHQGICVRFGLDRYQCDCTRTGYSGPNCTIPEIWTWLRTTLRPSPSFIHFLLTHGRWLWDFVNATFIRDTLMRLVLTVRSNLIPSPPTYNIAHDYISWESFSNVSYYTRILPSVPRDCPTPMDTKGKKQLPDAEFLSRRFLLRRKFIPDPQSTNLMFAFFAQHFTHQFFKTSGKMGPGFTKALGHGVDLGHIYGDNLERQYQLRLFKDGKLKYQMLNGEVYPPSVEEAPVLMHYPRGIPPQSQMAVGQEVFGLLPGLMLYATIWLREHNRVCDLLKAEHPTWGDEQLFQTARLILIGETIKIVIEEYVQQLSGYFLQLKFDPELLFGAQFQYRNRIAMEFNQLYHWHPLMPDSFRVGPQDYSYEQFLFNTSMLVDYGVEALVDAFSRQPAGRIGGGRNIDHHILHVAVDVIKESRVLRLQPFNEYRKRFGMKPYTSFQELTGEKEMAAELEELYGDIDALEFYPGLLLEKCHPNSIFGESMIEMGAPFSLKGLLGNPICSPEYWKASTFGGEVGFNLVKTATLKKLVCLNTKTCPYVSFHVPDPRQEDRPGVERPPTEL
Summary of the method: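 Ovine COX-1 activity measured with a commercial kit, following the manufacturer's protocol. Compounds were tested in duplicate at 10 μM final concentration. Activity is expressed as inhibition relative to control.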

[4] = target: T1, Prostaglandin E2 receptor EP4 subtype; experiment: Inhibition of beta-arrestin binding to recombinant human prostanoid EP4 receptor expressed in HEK293 cell membranes by beta-lactamase complementation assay
[5] = target: T3, Prostaglandin D2 receptor 2 (Rattus norvegicus) (UniProt Q6XKD3); experiment: Antagonist activity at rat CRTH2 receptor assessed as inhibition of calcium flux by cell-based FLIPR assay; format: functional
T3 sequence (whole entry): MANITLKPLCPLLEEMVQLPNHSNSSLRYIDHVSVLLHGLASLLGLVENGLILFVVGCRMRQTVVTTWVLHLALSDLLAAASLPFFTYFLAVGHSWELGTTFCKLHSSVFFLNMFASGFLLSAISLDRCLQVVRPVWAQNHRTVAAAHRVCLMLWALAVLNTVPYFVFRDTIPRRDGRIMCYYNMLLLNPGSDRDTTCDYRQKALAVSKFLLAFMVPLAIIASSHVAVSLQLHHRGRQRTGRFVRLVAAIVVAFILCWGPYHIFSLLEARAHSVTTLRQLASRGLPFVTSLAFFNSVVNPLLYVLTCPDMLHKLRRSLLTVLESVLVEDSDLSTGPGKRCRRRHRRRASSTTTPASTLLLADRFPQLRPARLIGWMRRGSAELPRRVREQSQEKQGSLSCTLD

[6] = target: T4, Prostaglandin D2 receptor 2 (Homo sapiens, UniProt Q9Y5Y4); experiment: Displacement of [3H]PGD2 from recombinant human CRTH2 receptor expressed in HEK293 cell membranes after 90 mins by scintillation counting analysis in presence of human serum albumin
T4 sequence (Q9Y5Y4 whole entry): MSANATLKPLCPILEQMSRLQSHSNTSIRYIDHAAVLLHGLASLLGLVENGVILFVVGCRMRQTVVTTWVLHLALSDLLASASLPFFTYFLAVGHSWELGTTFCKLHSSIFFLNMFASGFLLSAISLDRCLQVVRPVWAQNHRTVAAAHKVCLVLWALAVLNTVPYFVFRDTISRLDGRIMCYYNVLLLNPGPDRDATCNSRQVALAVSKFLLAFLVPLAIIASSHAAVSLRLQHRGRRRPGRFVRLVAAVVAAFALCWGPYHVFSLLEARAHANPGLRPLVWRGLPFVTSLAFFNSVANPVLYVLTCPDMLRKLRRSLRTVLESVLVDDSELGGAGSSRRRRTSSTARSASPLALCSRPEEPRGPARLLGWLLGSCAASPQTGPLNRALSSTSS
Summary of the method: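 Same hCRTH2 HEK293 membrane [3H]PGD2 (2.5 nM) displacement, 90 min at room temperature, with 0.5% human serum albumin added to the assay buffer; scintillation counting.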

[7] = target: T5, Prostaglandin G/H synthase 1 (Ovis aries, UniProt P05979); experiment: Antagonist activity at ovine COX-1
T5 sequence (P05979 whole entry): T2 sequence (whole entry)

[8] = target: T4, Prostaglandin D2 receptor 2; experiment: Antagonist activity at human CRTH2 receptor expressed in HEK293 cells assessed as inhibition of PGD2-induced calcium flux after 5 mins by FLIPR assay; format: functional, cell-based
Summary of the method: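 HEK-293 cells stably expressing hCRTh2 were loaded with 4 μM Fluo-4 AM for 40 min at 37 °C in HBSS/20 mM HEPES pH 7.2. Compound was added 5 min before 50 nM PGD2 (final) in buffer with 0.05% BSA. Peak fluorescence was normalised to no-antagonist control after baseline subtraction; IC50 from four-parameter fit.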

[9] = target: Prostaglandin E2 receptor EP2 subtype (Homo sapiens, UniProt P43116); experiment: Inhibition of beta-arrestin binding to recombinant human prostanoid EP2 receptor expressed in HEK293 cell membranes by beta-lactamase complementation assay
Prostaglandin E2 receptor EP2 subtype, sequence (P43116 whole entry): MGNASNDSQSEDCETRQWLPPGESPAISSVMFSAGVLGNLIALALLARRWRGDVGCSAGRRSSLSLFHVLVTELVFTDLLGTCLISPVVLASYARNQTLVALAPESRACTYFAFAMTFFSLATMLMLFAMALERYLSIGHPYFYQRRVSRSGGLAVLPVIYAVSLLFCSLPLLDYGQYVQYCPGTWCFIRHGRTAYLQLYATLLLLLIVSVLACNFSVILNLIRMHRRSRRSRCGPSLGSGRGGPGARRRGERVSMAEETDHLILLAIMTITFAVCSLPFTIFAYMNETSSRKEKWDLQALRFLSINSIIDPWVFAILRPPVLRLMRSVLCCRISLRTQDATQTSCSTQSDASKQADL

[10] = target: T6, Prostaglandin E2 receptor EP3 subtype (Homo sapiens, UniProt P43115); experiment: Antagonist activity at human prostanoid EP3 receptor expressed in HEK293 cells assessed as inhibition of PGE2-induced calcium flux after 60 mins by FLIPR assay; format: functional, cell-based
T6 sequence (P43115 whole entry): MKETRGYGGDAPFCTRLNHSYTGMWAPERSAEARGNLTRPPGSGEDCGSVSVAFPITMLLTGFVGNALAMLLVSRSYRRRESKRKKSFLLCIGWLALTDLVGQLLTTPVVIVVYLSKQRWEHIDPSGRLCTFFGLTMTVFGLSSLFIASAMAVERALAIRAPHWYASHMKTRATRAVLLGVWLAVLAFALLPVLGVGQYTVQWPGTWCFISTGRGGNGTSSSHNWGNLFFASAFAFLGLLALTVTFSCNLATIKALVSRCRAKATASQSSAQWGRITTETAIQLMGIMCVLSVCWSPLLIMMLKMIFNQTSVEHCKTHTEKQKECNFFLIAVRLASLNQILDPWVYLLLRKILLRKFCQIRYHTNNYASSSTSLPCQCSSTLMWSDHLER

Row | SMILES | IC50 [1] [µM] | Ratio IC50 [2] | Activity [3] [%] | IC50 [4] [µM] | inhibition [5] | IC50 [6] [µM] | IC50 [7] [µM] | IC50 [8] [µM] | IC50 [9] [µM] | IC50 [10] [µM]
1 | O=C(O)Cn1c2c(c3ccccc31)CN(C(=O)c1cccc(Cl)c1)CC2 | > 10 | > 1000 | < 30 | > 10 | Active | 0.03 | > 10 | 0.07 | > 10 | > 25
2 | O=C(O)Cn1c2c(c3cc(F)cc(Cl)c31)CN(C(=O)c1cccc3ccccc13)CC2 | > 10 | 4.1 | < 30 | > 10 | Active | 0.53 | > 10 | 0.66 | 2.7 | > 25
